Starred links: 1 amine or outer side, 2 acyl side, 3 side chain; linkers in the order of their positions; H or OH if unused. Non-standard residues stand in square brackets, D forms with d. Residues, ends and D or L forms follow the SMILES beside them. *: point of attachment. Gly(2S-L-tryptophyl) = N[C@H](C(=O)O)C(=O)[C@@H](N)Cc1c[nH]c2ccccc12; X1 = O=C1[C@@H](CCC(=O)[*:2])CCC[C@H]1N[*:1]; Cbz = O=C(OCc1ccccc1)*
Legend:
Plasminogen = Plasminogen (Homo sapiens, UniProt P00747); experiment: Inhibitory concentration against plasmin
Plasminogen, sequence (P00747 97-580 limits assumed): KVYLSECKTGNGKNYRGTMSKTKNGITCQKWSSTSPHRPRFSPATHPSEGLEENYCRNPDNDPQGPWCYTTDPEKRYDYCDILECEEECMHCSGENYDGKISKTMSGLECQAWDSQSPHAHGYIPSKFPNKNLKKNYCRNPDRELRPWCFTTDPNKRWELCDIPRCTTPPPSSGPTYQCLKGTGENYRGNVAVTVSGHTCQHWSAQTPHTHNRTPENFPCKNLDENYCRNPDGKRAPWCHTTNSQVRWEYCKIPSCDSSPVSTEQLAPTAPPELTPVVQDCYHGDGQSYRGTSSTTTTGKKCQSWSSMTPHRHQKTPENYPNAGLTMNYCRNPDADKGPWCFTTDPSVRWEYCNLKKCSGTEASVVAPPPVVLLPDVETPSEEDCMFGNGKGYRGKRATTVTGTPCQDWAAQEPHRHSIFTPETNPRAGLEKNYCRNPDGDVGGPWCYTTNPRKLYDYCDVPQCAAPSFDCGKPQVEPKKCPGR
Plasminogen, sequence (P00747 581-810 limits assumed): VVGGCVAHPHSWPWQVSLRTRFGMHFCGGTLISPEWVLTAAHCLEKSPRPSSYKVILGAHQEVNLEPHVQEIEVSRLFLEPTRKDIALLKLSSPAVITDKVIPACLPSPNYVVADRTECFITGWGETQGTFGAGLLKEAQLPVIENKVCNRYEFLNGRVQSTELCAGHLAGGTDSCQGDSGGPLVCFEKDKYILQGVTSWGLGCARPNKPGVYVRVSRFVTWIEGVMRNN
Summary of the method: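 Plasmin is cleaving D-Val-Leu-Lys-pNA, kept constant at its measured KM (167 μM). Reactions were run at 25 °C in 50 mM sodium phosphate buffer, pH 7.4, containing 10% DMSO final. Initial velocity was read as p-nitroaniline release at 405 nm between 30 and 120 s post-mixing. IC50 was determined from inhibited versus uninhibited rates.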

Plasma kallikrein = Plasma kallikrein (Homo sapiens, UniProt P03952); experiment: Inhibitory concentration against kallikrein
Plasma kallikrein, sequence (P03952 20-390 limits assumed): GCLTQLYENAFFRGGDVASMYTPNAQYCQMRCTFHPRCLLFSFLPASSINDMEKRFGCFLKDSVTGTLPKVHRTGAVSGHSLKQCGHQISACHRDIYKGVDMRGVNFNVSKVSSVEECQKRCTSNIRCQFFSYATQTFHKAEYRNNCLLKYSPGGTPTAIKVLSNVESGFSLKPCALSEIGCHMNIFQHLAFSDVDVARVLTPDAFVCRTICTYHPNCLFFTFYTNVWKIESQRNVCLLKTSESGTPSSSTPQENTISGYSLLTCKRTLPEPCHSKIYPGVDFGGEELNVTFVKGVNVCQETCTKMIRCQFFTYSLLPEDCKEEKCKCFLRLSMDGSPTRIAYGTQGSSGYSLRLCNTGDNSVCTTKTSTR
Plasma kallikrein, sequence (P03952 391-638 limits assumed): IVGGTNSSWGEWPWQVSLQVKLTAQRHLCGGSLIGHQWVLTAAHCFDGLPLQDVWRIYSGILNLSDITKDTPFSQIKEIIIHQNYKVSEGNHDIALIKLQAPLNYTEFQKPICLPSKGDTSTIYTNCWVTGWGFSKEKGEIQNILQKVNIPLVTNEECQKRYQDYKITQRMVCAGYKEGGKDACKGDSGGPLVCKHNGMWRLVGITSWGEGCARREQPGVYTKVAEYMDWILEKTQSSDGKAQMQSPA

Prothrombin = Prothrombin (Homo sapiens, UniProt P00734); experiment: Inhibitory concentration against thrombin
Summary of the method: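 Thrombin is tested against chromogenic D-Phe-Pip-Arg-pNA at its KM, measured as 45 μM. Conditions were 50 mM sodium phosphate (pH 7.4), 10% DMSO final, 25 °C. p-Nitroaniline formation was followed at 405 nm from 30 to 120 s after mixing to give initial rates, from which IC50 was obtained.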

Serine protease 1 = Serine protease 1 (Homo sapiens, UniProt P07477); experiment: Inhibitory concentration against trypsin
Serine protease 1, sequence (P07477 whole entry): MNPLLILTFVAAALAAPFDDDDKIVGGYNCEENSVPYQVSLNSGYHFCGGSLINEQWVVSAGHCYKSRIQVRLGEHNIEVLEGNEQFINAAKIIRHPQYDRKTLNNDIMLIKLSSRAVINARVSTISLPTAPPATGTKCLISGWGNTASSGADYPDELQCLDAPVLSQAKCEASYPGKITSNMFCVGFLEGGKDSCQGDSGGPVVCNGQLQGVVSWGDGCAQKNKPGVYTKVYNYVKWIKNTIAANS
Summary of the method: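 For trypsin, the substrate was D-Phe-Pip-Arg-pNA at its KM of 122 μM. Assays were run at 25 °C in 50 mM sodium phosphate pH 7.4 with 10% DMSO final. Initial rates came from the 405 nm p-nitroaniline signal over 30–120 s after mixing. IC50 values came from comparing rates with and without inhibitor.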

| IC50 (Plasminogen) | IC50 (Plasma kallikrein) | IC50 (Prothrombin) | IC50 (Serine protease 1) | Compound |
| --- | --- | --- | --- | --- |
| 13.5 µM |  |  |  | CC[C@H](C)[C@H](N)C(=O)[C@H](NC(=O)[C@@H](NC(=O)CC[C@H]1CCC[C@@H](NC(=O)[C@@H](NC(=O)[C@@H](NC(=O)OCc2ccccc2)C(=O)[C@@H](N)Cc2c[nH]c3ccccc23)C(=O)[C@@H](N)Cc2c[nH]c3ccccc23)C1=O)C(=O)[C@@H](N)Cc1c[nH]c2ccccc12)C(=O)OC |
| 2.7 µM | > 400 µM | > 400 µM | > 400 µM | COC(=O)[C@@H](NC(=O)[C@@H](NC(=O)CC[C@H]1CCC[C@@H](NC(=O)[C@@H](NC(=O)[C@@H](NC(=O)OCc2ccccc2)C(=O)[C@@H](N)Cc2c[nH]c3ccccc23)C(=O)[C@@H](N)Cc2c[nH]c3ccccc23)C1=O)C(=O)[C@@H](N)Cc1c[nH]c2ccccc12)C(=O)[C@@H](N)Cc1ccc(O)cc1 |
| 14.1 µM |  |  |  | COC(=O)[C@@H](NC(=O)[C@@H](NC(=O)CC[C@H]1CCC[C@@H](NC(=O)[C@@H](NC(=O)[C@@H](NC(=O)OCc2ccccc2)C(=O)[C@@H](N)Cc2c[nH]c3ccccc23)C(=O)[C@@H](N)Cc2c[nH]c3ccccc23)C1=O)C(=O)[C@@H](N)Cc1c[nH]c2ccccc12)C(=O)[C@@H](N)C(C)C |
| 3.2 µM |  |  |  | COC(=O)[C@@H](NC(=O)[C@@H](NC(=O)CC[C@H]1CCC[C@@H](NC(=O)[C@@H](NC(=O)[C@@H](NC(=O)OCc2ccccc2)C(=O)[C@@H](N)Cc2c[nH]c3ccccc23)C(=O)[C@@H](N)Cc2c[nH]c3ccccc23)C1=O)C(=O)[C@@H](N)Cc1c[nH]c2ccccc12)C(=O)[C@@H](N)CC(C)C |
| 6.6 µM |  |  |  | COC(=O)[C@@H](NC(=O)[C@@H](NC(=O)CC[C@H]1CCC[C@@H](NC(=O)[C@@H](NC(=O)[C@@H](NC(=O)OCc2ccccc2)C(=O)[C@@H](N)Cc2c[nH]c3ccccc23)C(=O)[C@@H](N)Cc2c[nH]c3ccccc23)C1=O)C(=O)[C@@H](N)Cc1c[nH]c2ccccc12)C(=O)[C@H](C)N |
| 3.3 µM |  |  |  | COC(=O)[C@@H](NC(=O)[C@@H](NC(=O)CC[C@H]1CCC[C@@H](NC(=O)[C@@H](NC(=O)[C@@H](NC(=O)OCc2ccccc2)C(=O)[C@@H](N)Cc2c[nH]c3ccccc23)C(=O)[C@@H](N)Cc2c[nH]c3ccccc23)C1=O)C(=O)[C@@H](N)Cc1c[nH]c2ccccc12)C(=O)[C@@H](N)Cc1ccccc1 |
| 3.6 µM |  |  |  | COC(=O)[C@@H](NC(=O)[C@@H](NC(=O)CC[C@H]1CCC[C@@H](NC(=O)[C@@H](NC(=O)[C@@H](NC(=O)OCc2ccccc2)C(=O)[C@@H](N)Cc2c[nH]c3ccccc23)C(=O)[C@@H](N)Cc2c[nH]c3ccccc23)C1=O)C(=O)[C@@H](N)Cc1c[nH]c2ccccc12)C(=O)[C@@H](N)Cc1c[nH]c2ccccc12 (Cbz-[Gly(2S-L-tryptophyl)][Gly(2S-L-tryptophyl)][X1][Gly(2S-L-tryptophyl)][Gly(2S-L-tryptophyl)]-OMe) |

— ChEMBL document CHEMBL1140375, “Selective inhibitors of the serine protease plasmin: probing the S3 and S3' subsites using a combinatorial library” (J Med Chem, 2005)
